Consider nine compounds from ChEMBL document CHEMBL1126888, “Peptide alpha-keto ester, alpha-keto amide, and alpha-keto acid inhibitors of calpains and other cysteine proteases” (J Med Chem, 1993).

pIC50, pKi: −log10 of the molar value.

Assay [1] addresses Calpain 1 (Homo sapiens, UniProt P07384). Kind of assay: Inhibitory activity of alpha-keto esters towards calpain 1 at pH 8.0. Type of assay: protein-complex assay. An outline of the steps:
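Calpain I purified from human erythrocytes; calpain II from rabbit muscle. Buffer: 25 mM Tris pH 8.0, 1 mM β-mercaptoethanol, 10 mM CaCl2, up to 5% DMSO. Substrate: Suc-Leu-Tyr-AMC at 1–3 mM, 70 nM final enzyme, started with enzyme. AMC fluorescence read at ex 380 / em 460 nm. Initial rates taken at 30–60 s at room temperature, with five or more inhibitor levels and two substrate levels. Ki from Dixon plots, triplicates.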

Assay [2] has as its target Cathepsin B (Bos taurus, UniProt P07688). Kind of assay: Inhibition of alpha-keto esters towards cathepsin B at pH 5.2. The method, boiled down: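 Bovine cathepsin B in 20 mM sodium acetate pH 5.2, 0.5 mM dithiothreitol, 2% DMSO. Substrate Bz-Phe-Val-Arg-p-nitroanilide; p-nitroaniline release followed at 405 nm. Ki reported.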
In assay [3] the target is T1, Papain (Carica papaya, UniProt P00784).
T1 sequence (P00784 whole entry): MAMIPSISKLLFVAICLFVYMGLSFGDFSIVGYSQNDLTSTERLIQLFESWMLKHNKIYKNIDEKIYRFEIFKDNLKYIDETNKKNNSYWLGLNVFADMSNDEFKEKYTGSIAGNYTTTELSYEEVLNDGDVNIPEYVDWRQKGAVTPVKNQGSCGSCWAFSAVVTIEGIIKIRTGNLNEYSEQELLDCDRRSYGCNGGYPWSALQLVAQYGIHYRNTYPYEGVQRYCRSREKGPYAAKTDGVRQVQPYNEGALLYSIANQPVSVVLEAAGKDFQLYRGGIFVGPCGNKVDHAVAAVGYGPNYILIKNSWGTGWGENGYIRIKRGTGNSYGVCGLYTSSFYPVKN
Kind of assay: Inhibitory activity of alpha-ketoesters towards papain at pH 6.0. The method, boiled down:
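Papain in 100 mM K3PO4, 1 mM EDTA, 2.5 mM cysteine, pH 6.0, 2% DMSO. Substrate Bz-Arg-p-nitroanilide; p-nitroaniline release read at 405 nm. Ki reported.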

Assay [4] is filed under the species Rattus norvegicus. Kind of assay: Inhibitory potency against rat platelet membrane permeability at pH 7.35. Type of assay: functional. The method, boiled down:
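Rat platelets from cardiac-puncture blood (citrate-EDTA), gel-filtered in HEPES-Tyrode's pH 7.35, at 10^7/mL. Preincubated 5 min at room temperature with inhibitor from DMSO stocks (2% DMSO), then given 1 μM A23187 plus 2 mM Ca for 5 min. Pellets run on SDS-PAGE and western blotted for spectrin. Densitometry of the 150/155-kDa breakdown doublet gives IC50.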

Chain of Calpain 1 (P04632 whole entry): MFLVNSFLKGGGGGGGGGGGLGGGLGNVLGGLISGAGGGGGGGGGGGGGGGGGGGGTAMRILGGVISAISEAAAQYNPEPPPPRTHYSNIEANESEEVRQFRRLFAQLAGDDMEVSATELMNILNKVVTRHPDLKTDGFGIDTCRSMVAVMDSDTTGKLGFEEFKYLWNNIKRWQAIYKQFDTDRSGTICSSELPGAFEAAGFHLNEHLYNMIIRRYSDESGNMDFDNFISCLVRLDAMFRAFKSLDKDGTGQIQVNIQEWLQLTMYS
Chain of Calpain 1 (P07384 whole entry): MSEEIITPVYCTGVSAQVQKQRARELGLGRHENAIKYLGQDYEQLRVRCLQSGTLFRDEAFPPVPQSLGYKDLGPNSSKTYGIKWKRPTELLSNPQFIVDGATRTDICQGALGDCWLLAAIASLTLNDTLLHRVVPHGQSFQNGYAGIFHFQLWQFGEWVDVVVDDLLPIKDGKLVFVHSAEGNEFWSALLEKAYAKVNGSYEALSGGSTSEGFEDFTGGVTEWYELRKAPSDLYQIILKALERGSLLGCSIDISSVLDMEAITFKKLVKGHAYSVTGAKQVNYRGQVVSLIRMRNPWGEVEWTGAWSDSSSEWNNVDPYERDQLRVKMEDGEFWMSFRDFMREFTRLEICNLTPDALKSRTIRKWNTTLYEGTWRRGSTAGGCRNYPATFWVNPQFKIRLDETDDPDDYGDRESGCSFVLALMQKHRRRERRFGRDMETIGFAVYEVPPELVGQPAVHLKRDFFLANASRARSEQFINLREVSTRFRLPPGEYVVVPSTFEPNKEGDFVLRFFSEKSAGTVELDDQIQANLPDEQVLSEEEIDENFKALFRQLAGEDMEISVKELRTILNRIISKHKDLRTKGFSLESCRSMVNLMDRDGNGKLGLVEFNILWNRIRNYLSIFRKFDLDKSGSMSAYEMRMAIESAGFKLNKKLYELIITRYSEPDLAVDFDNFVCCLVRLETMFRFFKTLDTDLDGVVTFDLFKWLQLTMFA

For the compound `CCC(NC(=O)C(CC(C)C)NC(=O)OCc1ccccc1)C(=O)C(=O)OCc1ccccc1` (stereo unspecified), the figures for the pKi in assay [1], in assay [2] and in assay [3] were 5.02, 5.40 and 4.40, respectively. This compound also had a pIC50 in assay [4] of 4.00.
As for `CCC(NC(=O)C(CC(C)C)NC(=O)OCc1ccccc1)C(=O)C(=O)NCCc1ccccc1` (stereo unspecified), the pKi in assay [1] was 6.70; in assay [2], 5.89; in assay [3], 4.42. This compound also gave a pIC50 in assay [4] of 4.30.
For `CCCC(NC(=O)C(CC(C)C)NC(=O)OCc1ccccc1)C(=O)C(=O)OCC` (stereo unspecified), the pKi in assay [1] is 5.85; in assay [2] it was 4.60; in assay [3], 3.82. For the same compound, the pIC50 in assay [4] was 4.00.
Turning to `CCC(NC(=O)C(CC(C)C)NC(=O)OCc1ccccc1)C(=O)C(=O)NCc1ccccc1` (stereo unspecified), the results for the pKi in assay [1], in assay [2] and in assay [3] were 6.70, 5.89 and 4.42, respectively. Besides, in assay [4], the pIC50 is 4.30.
For the compound `CCC(NC(=O)C(CC(C)C)NC(=O)OCc1ccccc1)C(=O)C(=O)O` (stereo unspecified), the figures for the pKi in assay [1], in assay [2] and in assay [3] were 7.12, 5.82 and 4.87, respectively. Further, in assay [4], the pIC50 is 4.00.
For `CCNC(=O)C(=O)C(CC)NC(=O)C(CC(C)C)NC(=O)OCc1ccccc1` (stereo unspecified), the pKi in assay [1] is 6.60; in assay [2], 5.62; in assay [3], 4.03. The compound also showed a pIC50 in assay [4] of 4.00.
For the compound `CCC(NC(=O)C(CC(C)C)NC(=O)OCc1ccccc1)C(=O)C(N)=O` (stereo unspecified), the results for the negative-log Ki (pKi) in assay [1], in assay [2] and in assay [3] were 6.55, 5.47 and 3.72, respectively. The compound further had a pIC50 in assay [4] of 4.05.
As for `CC(C)CC(NC(=O)OCc1ccccc1)C(=O)NC(Cc1ccccc1)C(=O)C(=O)NCCc1ccccc1` (stereo unspecified), the pKi in assay [1] was 7.28; in assay [2] it was 5.03; in assay [3], 4.00. In assay [4], the pIC50 was 4.00.
Regarding `CCNC(=O)C(=O)C(Cc1ccccc1)NC(=O)C(CC(C)C)NC(=O)OCc1ccccc1` (stereo unspecified), the pKi in assay [1] was 6.70; in assay [2], 5.22; in assay [3], 4.35. The pIC50 in assay [4] is 4.66.

In general, pKi refers to the negative decadic logarithm of the Ki, by convention in mol/L. A word on the pIC50: it is −log10 of the IC50, conventionally taken in molar units.
